According to ChEMBL document CHEMBL1136746 (2003):
Several values for one entry are separate records, joined by “and”; a condition that tells them apart may be missing. Equal values may be shown once. Activity calls are given as the source filed them. The rule behind the calls is not given here.

Assays:
Rattus norvegicus [1] = organism: Rattus norvegicus; test: Reduction in the amplitude of the nACh-activated current in rat parasympathetic ganglia at a concentration of 22 nM to that of control response (n =2); assay type: functional; set-up: scale not given: the % may be the effect or the level left
Rattus norvegicus [2] = organism: Rattus norvegicus; test: Percent Hemolysis observed in rat red blood cells when Treated with 5 mM concentration; assay type: functional
Rattus norvegicus [3] = organism: Rattus norvegicus; test: Percent Hemolysis observed in rat red blood cells when Treated with 2 mM concentration; assay type: functional
Rattus norvegicus [4] = organism: Rattus norvegicus; test: Percent Hemolysis observed in rat red blood cells when Treated with 1 mM concentration; assay type: functional
Rattus norvegicus [5] = organism: Rattus norvegicus; test: Reduction in the amplitude of the nACh-activated current in rat parasympathetic ganglia; assay type: functional, organism-based
Caco-2 = test: Apparent Permeability through Caco-2 cell monolayers (n = 4); assay type: functional, cell-based; settings: Homo sapiens
Method in brief: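 Caco-2 cells seeded on polycarbonate inserts (0.45 µm pore, 6.5 mm) and grown 21 days to differentiate; TEER >400 Ω/cm² before and after. ³H-acetylated peptide or [¹⁴C]mannitol (200 µM) added apically in HBSS/25 mM HEPES pH 7.4, 37 °C, shaken 400 rpm. Receiver chamber swapped at 30, 90, 150 min; scintillation counting. Papp averaged over four replicates.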

Rattus norvegicus [6] = organism: Rattus norvegicus; test: Reduction in the nACh-activated current in rat parasympathetic ganglia at a concentration of 4.5 nM to that of control response (n =3); assay type: functional; set-up: scale not given: the % may be the effect or the level left
Rattus norvegicus [7] = organism: Rattus norvegicus; test: Reduction in the amplitude of the nACh-activated current in rat parasympathetic ganglia at 10 uM (n = 3); No effect; assay type: functional, organism-based
Method in brief: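 Perforated-patch whole-cell recording with 240 µg/mL amphotericin B in the pipette (K₂SO₄/KCl/MgSO₄/HEPES, pH 7.2). Bath: NaCl/KCl/CaCl₂/MgCl₂/glucose/HEPES. ACh 500 µM plus atropine 100 nM applied 2 s by piezo. Peptide is present in pipette and perfusate. Current is expressed as % of control, mean ± SEM.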

Rattus norvegicus [8] = organism: Rattus norvegicus; test: Reduction in the amplitude of the nACh-activated current in rat parasympathetic ganglia at a concentration of 22 nM to that of control response (n =4); assay type: functional; set-up: scale not given: the % may be the effect or the level left
Rattus norvegicus [9] = organism: Rattus norvegicus; test: Reduction in the amplitude of the nACh-activated current in rat parasympathetic ganglia at a concentration of 222 nM to that of control response (n =3); assay type: functional; set-up: scale not given: the % may be the effect or the level left

`CC(C)C[C@@H]1NC(=O)[C@H](CC(N)=O)NC(=O)[C@H](CO)NC(=O)[C@H](Cc2c[nH]cn2)NC(=O)[C@H](CCC(=O)O)NC(=O)[C@H](CC(C)C)NC(=O)[C@H](Cc2c[nH]cn2)NC(=O)[C@@H]2CSSC[C@H](NC(=O)CN)C(=O)N[C@@H](CSSC[C@@H](C(=O)O)NC1=O)C(=O)N[C@@H](CO)C(=O)N[C@@H](CC(N)=O)C(=O)N1CCC[C@H]1C(=O)N[C@@H](C(C)C)C(=O)N2` was tested, and the Control (Rattus norvegicus [1]) was 57% and 41%, the Hemolysis (Rattus norvegicus [2]) was 1.35% and the Hemolysis (Rattus norvegicus [3]) was 0.83%. For the same molecule, the Hemolysis (Rattus norvegicus [4]) was 0.53%, the IC50 (Rattus norvegicus [5]) was 10 nM and the Papp (Caco-2) was 20.5 10e-6 cm s-1. For the same molecule, the Control (Rattus norvegicus [6]) was 90%.
For `CCCCCCCCCCC1C(=O)[C@H](CC(N)=O)NC(=O)[C@H](CO)NC(=O)[C@@H]2CSSC[C@@H](C(=O)O)NC(=O)[C@H](CC(C)C)NC(=O)[C@H](CC(N)=O)NC(=O)[C@H](CO)NC(=O)[C@H](Cc3c[nH]cn3)NC(=O)[C@H](CCC(=O)O)NC(=O)[C@H](CC(C)C)NC(=O)[C@H](Cc3c[nH]cn3)NC(=O)[C@H](CSSC[C@H](NC(=O)CN)C(=O)N2)NC(=O)[C@H](C(C)C)NC(=O)[C@@H]2CCCN12` (stereo partly specified), the Reduction (Rattus norvegicus [7]) was “inactive”.
For `CCCCCCCCCCC(NCC(=O)N[C@H]1CSSC[C@@H]2NC(=O)[C@H](C(C)C)NC(=O)[C@@H]3CCCN3C(=O)[C@H](CC(N)=O)NC(=O)[C@H](CO)NC(=O)[C@H](CSSC[C@@H](C(=O)O)NC(=O)[C@H](CC(C)C)NC(=O)[C@H](CC(N)=O)NC(=O)[C@H](CO)NC(=O)[C@H](Cc3c[nH]cn3)NC(=O)[C@H](CCC(=O)O)NC(=O)[C@H](CC(C)C)NC(=O)[C@H](Cc3c[nH]cn3)NC2=O)NC1=O)C(=O)O` (stereo partly specified), the Hemolysis (Rattus norvegicus [2]) was 0.83%, the Hemolysis (Rattus norvegicus [3]) was 0.45% and the Hemolysis (Rattus norvegicus [4]) was 1.04%. The Control (Rattus norvegicus [8]) was 57%, the Control (Rattus norvegicus [9]) was 47% and the IC50 (Rattus norvegicus [5]) was 12.8 nM. The Papp (Caco-2) was 4.97 10e-6 cm s-1 and the Control (Rattus norvegicus [6]) was 92%.
